Measured values: ChEMBL document CHEMBL1123502, “Synthesis of [[(naphthalenylmethoxy)- and [[(quinolinylmethoxy)phenyl]amino]oxoalkanoic acid esters. A novel series of leukotriene D4 antagonists and 5-lipoxygenase inhibitors” (J Med Chem, 1986)

Key:
[1] = target: T1, Polyunsaturated fatty acid 5-lipoxygenase (Rattus norvegicus) (UniProt P12527); test: In vitro inhibition of rat polymorphonuclear leukocyte (PMN) 5-Lipoxygenase at 100 uM
T1 sequence (whole entry): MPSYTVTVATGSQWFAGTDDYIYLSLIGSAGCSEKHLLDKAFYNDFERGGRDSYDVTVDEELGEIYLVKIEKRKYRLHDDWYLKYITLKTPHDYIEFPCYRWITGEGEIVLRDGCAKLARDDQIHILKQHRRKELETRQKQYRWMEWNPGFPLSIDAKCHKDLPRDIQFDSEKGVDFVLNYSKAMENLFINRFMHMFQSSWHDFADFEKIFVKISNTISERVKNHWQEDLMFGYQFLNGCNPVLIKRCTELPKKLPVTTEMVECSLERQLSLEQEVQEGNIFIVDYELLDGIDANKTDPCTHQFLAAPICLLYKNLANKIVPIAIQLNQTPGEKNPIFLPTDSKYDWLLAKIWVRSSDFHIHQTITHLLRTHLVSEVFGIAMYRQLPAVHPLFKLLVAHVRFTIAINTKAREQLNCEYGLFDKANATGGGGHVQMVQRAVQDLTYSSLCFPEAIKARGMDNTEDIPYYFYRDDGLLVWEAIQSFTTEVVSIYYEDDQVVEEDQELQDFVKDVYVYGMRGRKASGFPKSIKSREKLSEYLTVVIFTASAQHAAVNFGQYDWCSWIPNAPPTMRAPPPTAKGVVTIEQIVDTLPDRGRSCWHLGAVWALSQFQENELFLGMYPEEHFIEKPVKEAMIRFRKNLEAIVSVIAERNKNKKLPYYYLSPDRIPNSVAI

[2] = In vivo inhibition of LTD4-induced bronchospasm in guinea pig at dose of 50 mg/kg; details: Cavia porcellus
[3] = target: Cyclooxygenase (Rattus norvegicus) (UniProt P35355+Q63921); test: In vitro inhibition of rat polymorphonuclear leukocyte (PMN) Prostaglandin G/H synthase at 100 uM
[4] = target: T2, Polyunsaturated fatty acid 5-lipoxygenase (Rattus norvegicus, UniProt P12527); test: Inhibition of rat polymorphonuclear leukocyte (PMN) 5-Lipoxygenase in vitro
T2 sequence (P12527 whole entry): T1 sequence (whole entry)
Summary of the method: (§1)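 Peritoneal PMNs came from female Wistar rats 24 h after ip 6% glycogen. Cells at 2×10^7/mL in HBSS with Ca2+/Mg2+ and 10 mM L-cysteine were preincubated with drug or vehicle for 10 min at 37 °C. The reaction was stopped with ice-cold water and acidified to pH 3.5, and LO and CO products were ether-extracted. IC50 per metabolite came from nonlinear regression.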

Cavia porcellus [5] = test: Compound was evaluated in vivo for the percent inhibition of Ovalbumin-induced (OA) bronchospasm in guinea pig at dose of 50 mg/kg id; type: functional; details: route intraduodenal
Summary of the method: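 Male Hartley guinea pigs (350-600 g) were sensitized with ovalbumin (5 mg ip plus 5 mg sc) and used 3-5 weeks later. They were anesthetized with pentobarbital, ventilated, and given indomethacin (10 mg/kg iv, 9 min before challenge) and chlorpheniramine (1.0 mg/kg iv, 1 min later). Drug was given id (or as noted) 10 min before 1% aerosolized ovalbumin; controls received saline. Overflow volume at 1, 3 and 5 min was taken as % of maximal bronchoconstriction and converted to % inhibition.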

Cavia porcellus [6] = species: Cavia porcellus; test: Compound was evaluated for its effect on LTC4-induced contraction of guinea pig trachea; percentage of maximal response of tissue to carbachol; type: functional
Summary of the method: (§2)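 Isolated guinea pig tracheal spiral strips were contracted with LTC4 or LTD4, with antagonist at 3×10^-6 M versus untreated control. Responses are expressed as percentage of the tissue's maximal response to carbachol (1 mM). Potency is given as -log of the agonist concentration (M) giving a half-maximal response. pKB = -log([B]/(dose ratio - 1)), where dose ratio = treated ED50 ÷ control ED50. Control vs treated compared by unpaired Student's t test.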

Cavia porcellus [7] = species: Cavia porcellus; test: Compound was evaluated for its effect on LTD4-induced contraction of guinea pig trachea; percentage of maximal response of tissue to carbachol; type: functional
Summary of the method: as §2

Cavia porcellus [8] = species: Cavia porcellus; test: Compound was evaluated for its effect on LTD4-induced contraction of guinea pig trachea; type: functional
Summary of the method: as §2

Cyclooxygenase = target: T3, Cyclooxygenase (Rattus norvegicus, UniProt P35355+Q63921); test: In vitro inhibition of rat polymorphonuclear leukocyte (PMN) Prostaglandin G/H synthase; type: protein assay
T3 sequence (P35355 whole entry): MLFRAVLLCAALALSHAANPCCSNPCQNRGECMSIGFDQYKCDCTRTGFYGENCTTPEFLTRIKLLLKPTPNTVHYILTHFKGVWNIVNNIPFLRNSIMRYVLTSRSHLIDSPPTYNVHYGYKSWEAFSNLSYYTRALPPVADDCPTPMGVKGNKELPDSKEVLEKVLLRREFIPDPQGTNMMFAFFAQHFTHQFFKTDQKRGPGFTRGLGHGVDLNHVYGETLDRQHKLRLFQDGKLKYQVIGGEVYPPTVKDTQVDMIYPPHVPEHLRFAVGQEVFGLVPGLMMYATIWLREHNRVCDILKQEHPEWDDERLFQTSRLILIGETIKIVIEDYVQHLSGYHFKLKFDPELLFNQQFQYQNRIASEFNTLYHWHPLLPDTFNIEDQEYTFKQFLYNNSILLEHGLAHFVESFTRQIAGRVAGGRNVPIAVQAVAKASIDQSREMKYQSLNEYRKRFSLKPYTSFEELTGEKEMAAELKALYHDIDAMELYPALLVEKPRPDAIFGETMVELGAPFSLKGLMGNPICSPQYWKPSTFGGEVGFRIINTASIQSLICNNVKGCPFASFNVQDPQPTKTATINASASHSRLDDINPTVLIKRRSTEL
T3 sequence (Q63921 whole entry): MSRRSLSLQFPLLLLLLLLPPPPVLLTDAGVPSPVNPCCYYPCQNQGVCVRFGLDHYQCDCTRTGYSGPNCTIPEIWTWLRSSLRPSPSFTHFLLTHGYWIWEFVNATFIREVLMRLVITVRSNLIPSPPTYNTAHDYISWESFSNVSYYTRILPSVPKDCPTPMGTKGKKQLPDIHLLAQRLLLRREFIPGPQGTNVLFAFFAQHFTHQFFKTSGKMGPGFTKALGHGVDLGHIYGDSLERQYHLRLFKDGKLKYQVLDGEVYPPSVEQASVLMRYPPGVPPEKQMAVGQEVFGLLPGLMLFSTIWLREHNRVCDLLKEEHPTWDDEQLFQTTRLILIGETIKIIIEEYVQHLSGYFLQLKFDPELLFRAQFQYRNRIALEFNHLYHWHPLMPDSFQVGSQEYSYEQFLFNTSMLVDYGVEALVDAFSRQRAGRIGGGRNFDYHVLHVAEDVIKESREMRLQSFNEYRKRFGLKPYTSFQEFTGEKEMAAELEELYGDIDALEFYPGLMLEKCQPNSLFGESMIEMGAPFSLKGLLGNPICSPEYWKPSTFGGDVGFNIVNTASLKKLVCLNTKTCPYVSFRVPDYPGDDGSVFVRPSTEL
Summary of the method: as §1

Cavia porcellus [9] = species: Cavia porcellus; test: Compound was evaluated for its effect on LTC4-induced contraction of guinea pig trachea; type: functional
Summary of the method: as §2

Compound | inhibition [2] [%] | inhibition [3] [%] | IC50 [4] [µM] | inhibition in vivo at 50 mg/kg (Cavia porcellus [5]) [%] | further results
COC(=O)CCC(=O)Nc1ccc(OCc2ccc3ccccc3c2)cc1 | 12 |  |  |  | inhibition [1]: < 50%
COC(=O)CCC(=O)Nc1cccc(OCc2ccc3ccccc3n2)c1C |  | < 50 | 15.5 |  | 
COC(=O)CC(=O)Nc1cccc(OCc2ccc3ccccc3n2)c1 |  | < 50 | 24.6 | 57 | 
COC(=O)CCC(=O)Nc1cccc(OCc2ccc3ccc(C)cc3n2)c1 | -6.1 | < 50 |  |  | inhibition [1]: < 50%
COC(=O)C(=O)Nc1cccc(OCc2ccc3ccccc3c2)c1 | -1 | < 50 | 6.9 |  | 
COC(=O)CC(=O)Nc1cccc(OCc2ccc3ccccc3c2)c1 |  | < 50 | 9.5 |  | 
COC(=O)CCC(=O)Nc1ccccc1OCc1ccc2ccccc2c1 |  | < 50 | 86.2 |  | 
COC(=O)CCC(=O)N(O)c1cccc(OCc2ccc3ccccc3n2)c1 | 97 |  | 1.4 | 76 | Max contractility (Cavia porcellus [6]): 77%; Max contractility (Cavia porcellus [7]): 63%; -Log ED50 (Cavia porcellus [8]): 7.79; pKB (Cavia porcellus [8]): 5.33; IC50 (Cyclooxygenase): 40 µM; -Log ED50 (Cavia porcellus [9]): 7.5; pKB (Cavia porcellus [9]): 5.35
COC(=O)CCNC(=O)c1cccc(OCc2ccc3ccccc3c2)c1 |  | < 50 | 29.5 |  | 
COC(=O)CCC(=O)Nc1cccc(OCc2ccc3ccccc3n2)c1 | 86 | < 50 | 28 | 43 | 
CCOC(=O)CC(=O)Nc1cccc(OCc2ccc3ccccc3n2)c1 |  | < 50 | 19 | 67 | 
COC(=O)CCCC(=O)Nc1cccc(OCc2ccc3ccccc3c2)c1 | 5 |  | 12.6 |  | 
COC(=O)CCC(=O)N(O)c1cccc(OCc2ccc3ccccc3c2)c1 |  |  | 0.6 | 18 | IC50 (Cyclooxygenase): 7.4 µM
COC(=O)CCC(=O)Nc1cccc(OCc2ccc3ccccc3n2)c1C#N | -6 | < 50 |  |  | inhibition [1]: < 50%
CCCCCC(O)c1cccc(OCc2ccc3ccccc3n2)c1 (stereo unspecified) |  | < 50 |  |  | 
O=C(O)CCNC(=O)c1cccc(OCc2ccc3ccccc3c2)c1 | 10 |  |  |  | inhibition [1]: < 50%

Compound | inhibition [2] [%] | inhibition [3] [%] | IC50 [4] [µM] | inhibition in vivo at 50 mg/kg (Cavia porcellus [5]) [%] | further results
O=C(O)CCNC(=O)c1cccc(COc2ccc3ccccc3c2)c1 | 2 |  |  |  | inhibition [1]: < 50%
COC(=O)CCC(=O)Nc1cc(OCc2ccc3ccccc3n2)ccc1C | 23 | < 50 | 7.6 |  | 
COC(=O)CCC(=O)Nc1cccc(OCc2cccc3cccnc23)c1 |  |  |  |  | inhibition [1]: < 50%
COC(=O)CCC(=O)Nc1cccc(COc2ccc3ccccc3c2)c1 |  | < 50 | 1.91 |  | 
CCOC(=O)CCC(=O)Nc1cccc(OCc2ccc3ccccc3n2)c1 | 95 | < 50 | 12.6 | 6 | 
COC(=O)CCNC(=O)c1cccc(OCc2ccc3ccccc3n2)c1 | -3 |  | 35.2 |  | 
O=C(O)CCC(=O)Nc1cccc(OCc2ccc3ccccc3n2)c1 | 66 |  |  | -20 | inhibition [1]: < 50%
COC(=O)CCC(=O)Nc1ccc(OCc2ccc3ccccc3n2)cc1 | -7 | < 50 | 2.6 |  | 
COC(=O)CCC(=O)N(O)c1cccc(COc2ccc3ccccc3c2)c1 | 5 |  | 0.86 |  | IC50 (Cyclooxygenase): 6.1 µM
COC(=O)C(=O)Nc1cccc(OCc2ccc3ccccc3n2)c1 | -2 | < 50 | 5.3 |  | 
COC(=O)CCC(=O)N(C)c1cccc(OCc2ccc3ccccc3n2)c1 | 48 | < 50 | 14 | 2 | 
COC(=O)CCNC(=O)c1cccc(COc2ccc3ccccc3c2)c1 | -6 |  | 60.5 |  | 
N#CCCNC(=O)c1cccc(OCc2ccc3ccccc3c2)c1 |  |  |  |  | inhibition [1]: < 50%
COC(=O)CCCC(=O)Nc1cccc(OCc2ccc3ccccc3n2)c1 |  |  | 10.4 |  | 
O=C(O)CCC(=O)N(O)c1cccc(OCc2ccc3ccccc3c2)c1 |  |  | 15.7 | -35 | 
COC(=O)CCC(=O)Nc1cccc(Oc2ccc3ccccc3n2)c1 | 29 |  | 26 | -55 | 
